{"data": "Measured values from different studies", "target": "Dual specificity mitogen-activated protein kinase kinase 6 (MAP2K6, Homo sapiens, UniProt P52564)", "One construct used (P52564 1-334)": "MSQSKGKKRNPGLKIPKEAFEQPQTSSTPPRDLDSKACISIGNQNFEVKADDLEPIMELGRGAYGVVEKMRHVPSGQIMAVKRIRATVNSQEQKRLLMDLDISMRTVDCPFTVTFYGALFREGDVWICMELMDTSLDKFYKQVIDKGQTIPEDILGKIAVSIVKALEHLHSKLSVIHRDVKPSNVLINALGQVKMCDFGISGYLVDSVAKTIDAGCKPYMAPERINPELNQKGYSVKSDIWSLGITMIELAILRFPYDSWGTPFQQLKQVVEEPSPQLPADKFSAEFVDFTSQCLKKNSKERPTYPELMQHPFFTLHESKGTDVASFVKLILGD"}
{"Compound": "CC1=C(C#N)[C@@H](c2ccc3[nH]nc(C)c3c2)C(C#N)=C(c2ccc(Cl)cc2)N1", "effect on": "cell-free assay", "method": "competition with immobilised ligand", "tested at": "1 µM", "remaining binding": "100%"}
{"Compound": "CNC(=O)[C@@]12C[C@@H]1[C@@H](n1cnc3c(NC)nc(C#Cc4ccc(Cl)s4)nc31)[C@H](O)[C@@H]2O", "effect on": "binding", "method": "competition with immobilised ligand", "tested at": "10 µM", "remaining binding": "17%"}
{"Compound": "CN(C)c1nccc(-c2cnc3ncccn23)n1", "effect on": "binding", "tested at": "1 µM", "remaining binding": "99%"}
{"Compound": "COc1cnc(Nc2cccc(S(N)(=O)=O)c2)nc1N1CCN(c2ccccc2)CC1", "effect on": "binding", "method": "competition with immobilised ligand", "tested at": "1 µM", "remaining binding": "100%"}
{"Compound": "c1cncc(-c2cccc(Nc3nccc(NC4CCCCC4)n3)c2)c1", "effect on": "binding", "method": "competition with immobilised ligand", "tested at": "10 µM", "remaining binding": "79%"}
{"Compound": "Cc1cnc(Nc2ccc(C(=O)N3CCC(N4CCCC4)CC3)cc2)nc1-c1cc2ccccc2s1", "effect on": "binding", "method": "competition with immobilised ligand", "tested at": "1 µM", "remaining binding": "30%"}
{"Compound": "CS(=O)(=O)N1CCCC(NC(=O)[C@H](CCC2CCCCC2)NC(=O)c2ccc(CNC(=O)c3cnc4ccccn34)cc2)C1 (stereo partly drawn)", "effect on": "cell-free assay", "method": "competition with immobilised ligand", "tested at": "0.1 µM", "remaining binding": "72%"}
{"Compound": "CN(CCCC(F)(F)F)c1nccc(-c2cnn3ncccc23)n1", "effect on": "binding", "tested at": "1 µM", "remaining binding": "100%"}
{"Compound": "CS(=O)(=O)N1CCCC(NC(=O)[C@H](CCC2CCCCC2)NC(=O)c2ccc(CNc3ncnc4c3nnn4-c3ccccc3)cc2)C1 (stereo partly drawn)", "effect on": "cell-free assay", "method": "competition with immobilised ligand", "tested at": "0.1 µM", "remaining binding": "67%"}
{"Compound": "O=C(NCCCN1CCOCC1)c1ccc(Nc2nccc(-c3cc4ccccc4s3)n2)cc1", "effect on": "binding", "method": "competition with immobilised ligand", "tested at": "1 µM", "remaining binding": "76%"}
{"Compound": "C[C@H]1CCN(c2nccc(-c3cnn4ncccc34)n2)C1", "effect on": "binding", "tested at": "1 µM", "remaining binding": "100%"}
{"Compound": "O=C(NCCCN1CCOCC1)c1ccc(Nc2ncc(Cl)c(-c3ccc(Cl)s3)n2)cc1", "effect on": "binding", "method": "competition with immobilised ligand", "tested at": "1 µM", "remaining binding": "87%"}
{"Compound": "Cc1c(C(=O)O)cc(-c2ccc(C3CCNCC3)cc2)c2ccc(-c3ccc(C(F)(F)F)cc3)cc12", "effect on": "binding", "method": "competition with immobilised ligand", "tested at": "1 µM", "remaining binding": "100%"}
{"Compound": "N[C@H]1CCN(c2nccc(-c3cnn4ncccc34)n2)C1", "effect on": "binding", "tested at": "1 µM", "remaining binding": "100%"}
{"Compound": "C[C@@H](c1ccc(-n2cnc3c(N)ncnc32)cc1)N1CCc2nn(C)c(Cc3ccccc3)c2C1=O", "effect on": "binding", "method": "competition with immobilised ligand", "tested at": "0.1 µM", "remaining binding": "90%"}
{"Compound": "COc1ccnn2ncc(-c3ccnc(N(C)C)n3)c12", "effect on": "binding", "tested at": "1 µM", "remaining binding": "100%"}
{"Compound": "O=C(NCC1CCOCC1)c1n[nH]cc1NC(=O)c1c(F)cccc1F", "effect on": "binding", "method": "competition with immobilised ligand", "tested at": "1 µM", "remaining binding": "95%"}
{"Compound": "COc1ncc2cc3ccccc3nc2c1C#N", "effect on": "cell-free assay", "method": "competition with immobilised ligand", "tested at": "5 µM", "remaining binding": "100%"}
{"Compound": "CO[C@@H](C)c1c(Nc2ccc([C@@H](N(C)C(=O)C3CCS(=O)(=O)CC3)C(F)(F)F)cc2)cnc2cc(Cl)nn12", "effect on": "cell-free assay", "method": "competition with immobilised ligand", "tested at": "1 µM", "remaining binding": "92%"}
{"Compound": "C=CC(=O)N1CCC(C(=O)NCC(=O)N2CCN(c3nc(-c4cnc(N)nc4C(F)F)nc(N4CCOCC4)n3)CC2)CC1", "effect on": "binding", "method": "competition with immobilised ligand", "tested at": "1 µM", "remaining binding": "100%"}
{"Compound": "CC(=O)C1=C(C)N(c2cccc(C(F)(F)F)c2)C(=O)N[C@@H]1c1ccc(C#N)nc1", "effect on": "cell-free assay", "method": "competition with immobilised ligand", "tested at": "1 µM", "remaining binding": "94.6%"}
{"Compound": "CN(C)c1ncc(F)c(-c2cnn3ncccc23)n1", "effect on": "binding", "tested at": "1 µM", "remaining binding": "100%"}
{"Compound": "Nc1cnc(N2CCc3cc(S(=O)(=O)Nc4c(F)cc(Cl)cc4F)cc(N4CCCC4=O)c32)nc1", "effect on": "cell-free assay", "method": "competition with immobilised ligand", "tested at": "1 µM", "remaining binding": "71%"}
{"Compound": "c1cnn2ncc(-c3ccnc(N4CCC45COC5)n3)c2c1", "effect on": "binding", "tested at": "1 µM", "remaining binding": "100%"}
